Read-outs that look alike come from different tables or passages of the source.
Columns and labels:
[1] = system: cancerous cells compared to the non-cancerous MCs; details: ref Khoury et al. (2022); cited from earlier work
mice = details: cited from earlier work
BALB/c mice = test: Preliminary cisplatin treatment in BALB/c mice; assay type: in vivo; details: 5 mg/kg dose, after few weeks of treatment, preliminary data
[2] = system: DMBA/TPA-induced skin tumors in BALB/c mice; test: DMBA/TPA induced skin carcinogenesis mouse model; assay type: in vivo; details: IP weekly; P-PENT 5 and 15 mg/kg, P-HEX 5, 15, 25 mg/kg, cisplatin 2.5 mg/kg
HaCaT-II-4 cells [3] = test: Quantification of cellular uptake by ICP-MS; assay type: cell-based, human; details: 3 μM, maximum at 24 h
HaCaT-II-4 cells [4] = test: Cytotoxicity, WST-1 cell viability assay; assay type: cell-based, human; details: read-out: IC50 against HaCaT-II-4 cells, 72 h post-treatment
Summary of the method: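 HaCaT-II-4 cells (passage 15) in DMEM with 10% FBS and 1% penicillin-streptomycin were seeded at 10,000 cells/100 μL per well. They were exposed for 72 h to 3-fold serial dilutions, 0.023–150 μM. Medium was replaced with fresh DMEM plus WST-1 for 4 h at 37 °C, and absorbance was read at 450 nm for viability. Three independent trials, each in triplicate; mean ± SEM.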

HaCaT-II-4 cells [5] = test: Cell death analysis by flow cytometry; assay type: cell-based, human; details: 3 μM
Summary of the method: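 HaCaT-II-4 cells plated at 10^5 cells/ml in 6-well plates, adhered overnight, then exposed to 3 μM test compound for 48 or 72 h at 37 °C, 5% CO2, with a positive control. Harvested cells resuspended in Guava Nexin reagent (Annexin V-PE/7-AAD), 10 min in the dark. Flow cytometry on FL1-H vs FL2-H gave % early apoptosis, late apoptosis and necrosis. Three independent experiments in triplicate; mean ± SEM.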

HaCaT-II-4 cells [6] = test: Cellular fractionation / intracellular distribution by ICP-MS; assay type: cell-based, human; details: 3 μM, 24 h
Summary of the method: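 HaCaT-II-4 cells adhered overnight at 37 °C, 5% CO2, then treated with 3 μM for 24 h. Washed thrice in cold PBS, trypsinised, pelleted (350 g, 5 min, 4 °C) and washed in PBS. Kit buffers gave the cytoplasmic fraction (on ice 5 min, 500 g), the membrane/organelle fraction (on ice 5 min, 8000 g) and a nuclear/cytoskeletal pellet. Results are % platinum per fraction; three independent experiments in triplicate, mean ± SEM.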

[7] = of body weight in mice, ref O'Dwyer et al., 1985, Korst et al., 1997

In the case of COc1ccnc2c1ccc1c(OC)ccnc12.NC1CCCCC1N.O=[N+]([O-])[O-].O=[N+]([O-])[O-].[OH-].[OH-].[Pt+4] [47OMESS(IV)], the “greater selectivity toward the cancerous cells compared to the non-cancerous MCs” value [1] is listed as 17–22 fold.

In the case of N.N.O=C([O-])C1(C(=O)[O-])CCC1.[Pt+2] [Carboplatin], the MTD as platinum (mice; [7]) is given as 31.53 mg Pt/Kg.

With N.N.[Cl][Pt][Cl] [Cisplatin] the mortality (BALB/c mice) was “causes significant mortality”, the “week from which tumor volume was significantly decreased compared to control” value [2] was 4 week and the maximum cellular uptake (HaCaT-II-4 cells [3]) was 380 nmol/10^6 cells. For the same compound, the MTD as platinum (mice; BALB/c mice, ref Aston et al. (2017)) was 3.9 mg Pt/Kg, the IC50 (HaCaT-II-4 cells [4]) was 6.7 ± 0.76 µM and the necrosis (HaCaT-II-4 cells [5]; 48 or 72 h) was “No evidence of significant necrosis”. For the same compound, the “early and late apoptosis compared to the negative control” value (HaCaT-II-4 cells [5]; 48 h and 72 h) was “significant (p < 0.0001) increase in both early and late apoptosis”, the “accumulation in cytoplasmic fraction (CF)” value (HaCaT-II-4 cells [6]) was 38% and the “accumulation in membrane and organelle (MO) fraction” value (HaCaT-II-4 cells [6]) was 47%. The “accumulation in nuclear and cytoskeletal (NC) fraction” value (HaCaT-II-4 cells [6]) was 15%.

In the case of O=C1[O][Pt]2([NH][C@@H]3CCCC[C@H]3[NH]2)[O]C1=O [Oxaliplatin], the MTD as platinum (mice; [7]) is listed as 9.82 mg Pt/Kg.
